Source: ChEMBL document CHEMBL2203272, “New fluorescent bile acids: synthesis, chemical characterization, and disastereoselective uptake by Caco-2 cells of 3-deoxy 3-NBD-amino deoxycholic and ursodeoxycholic acid” (Bioorg Med Chem, 2012)

Tests used:
Caco-2 [1] = test: Cellular uptake in human Caco2 cells at 10 uM at 4 to 37 degC after 90 mins by fluorescence assay; format: ADME, cell-based; settings: caco-2, 1.5 h
In short: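 Caco-2 grown 21 d on 24-well plates as polarised monolayers; compound at 10 μM in bicarbonated Krebs-Ringer buffer (HEPES, pH 7.4) with 0.1% DMSO, at 37°C or 4°C, sampled 5–90 min. Washed twice with ice-cold KRB, lysed in 1% Triton X-100, lysate fluorescence read at ex 485/em 520 nm, normalised to BCA protein. Active uptake = 37°C minus 4°C; mean ± SD, n = 3.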

Caco-2 [2] = test: Cellular uptake in human Caco2 cells at 4 to 37 degC after 20 mins by fluorescence assay; format: ADME, cell-based; settings: caco-2, 20 min
In short: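 Uptake into 21-d Caco-2 monolayers over 20 min at 37°C and 4°C, in KRB pH 7.4 with 0.1% DMSO. Monolayers washed with ice-cold KRB and solubilised in 1% Triton X-100. Fluorescence read at ex 485/em 520 nm with BCA protein normalisation. Active part taken as the 37°C minus 4°C difference; n = 3.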

Caco-2 [3] = test: Cellular uptake in human Caco2 cells at 10 uM at 4 degC by fluorescence assay; format: ADME, cell-based; settings: caco-2, 10 µM, TDE = time-dependent effect
In short: (§1)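 21-d polarised Caco-2 monolayers incubated with 10 μM in KRB (pH 7.4, 0.1% DMSO) at 37°C or 4°C. Sampled at 5, 10, 15, 30, 45, 60 and 90 min. Cells washed twice with ice-cold KRB and lysed in 1% Triton X-100. Lysate fluorescence read at ex 485/em 520 nm and normalised to BCA protein; mean ± SD, n = 3.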

Caco-2 [4] = test: Cellular uptake in human Caco2 cells at 10 uM at 37 degC by fluorescence assay; format: ADME, cell-based; settings: caco-2, 10 µM, TDE = time-dependent effect; in short: as §1
Huh-7 = test: Cytotoxicity against human HuH7 cells assessed as cell viability at 1 to 100 uM up to 24 hrs by MTT assay; format: cell-based; settings: huh-7, 24 h
In short: (§2)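 HUH-7 and SKGT-4 cells exposed up to 100 μM for up to 24 h; viability by MTT assay.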

[5] = Cytotoxicity against human SKGT4 cells assessed as cell viability at 1 to 100 uM up to 24 hrs by MTT assay; format: cell-based; settings: skgt4, 24 h; in short: as §2
Caco-2 [6] = test: Cytotoxicity against human Caco2 cells assessed as cell viability at 1 to 100 uM up to 100 mins by MTT assay; format: cell-based; settings: caco-2, 100 min
In short: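 Caco-2 monolayers exposed to 1–100 μM for up to 100 min; viability by MTT assay.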

[7] = Stability of the compound in MeCN/phosphate buffer assessed as compound remaining at pH 7.4 measured for 24 hrs by HPLC analysis; format: physicochemical; settings: pH 7.4, 24 h
In short: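 Solution at 0.01 mg/ml (stock) in 2% MeCN/phosphate buffer pH 7.4, held at 37°C for 24 h and injected hourly. Analysed by C18 reversed-phase HPLC with MeCN/pH 2.5 phosphate buffer gradient, 1.0 ml/min, column 37°C, detection 346 nm; remaining compound followed by peak area.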

[8] = Cellular uptake in human Caco2 cells assessed as uptake rate at 1 to 100 uM at 4 to 37 degC after 20 mins by Eadie-Hofstee plot method; format: ADME, cell-based; settings: Caco-2 cells
In short: (§3)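 Caco-2 monolayers grown 21 d, exposed to 1–100 μM in bicarbonated Krebs-Ringer buffer (HEPES, pH 7.4, 0.1% DMSO) for 20 min at 37°C and 4°C. Washed twice with ice-cold KRB, lysed in 1% Triton X-100, fluorescence read at ex 485/em 520 nm and normalised to BCA protein. Active uptake = 37°C minus 4°C. Km/Vmax from Michaelis-Menten non-linear least squares fit, Eadie-Hofstee plot; n = 3.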

Caco-2 [9] = test: Cellular uptake in human Caco2 cells assessed as uptake rate measured per mg of protein at 1 to 100 uM at 4 to 37 degC after 20 mins by Eadie-Hofstee plot method; format: ADME, cell-based; settings: caco-2, 20 min; in short: as §3

| Drug uptake (Caco-2 [3]) | Drug uptake (Caco-2 [4]) | Stability [7] | Km at 20 min, up to 100 µM [8] | Vmax (Caco-2 [9]) | SMILES | Drug uptake (Caco-2 [1]) | Drug uptake (Caco-2 [2]) | Activity (Huh-7) | Activity [5] | Activity (Caco-2 [6]) |
| --- | --- | --- | --- | --- | --- | --- | --- | --- | --- | --- |
|  |  |  |  |  | O=[N+]([O-])c1ccc(NC2CCCCC2)c2nonc12 | Active | Dose-dependent effect |  |  |  |
| tde | tde | Stable |  |  | C[C@H](CCC(=O)O)[C@H]1CC[C@H]2[C@@H]3[C@@H](O)C[C@@H]4C[C@@H](Nc5ccc([N+](=O)[O-])c6nonc56)CC[C@]4(C)[C@H]3CC[C@]12C |  |  | Non-toxic | Non-toxic | Non-toxic |
| tde | tde |  | 28.2 µM | 1.8 nmol/min/mg | C[C@H](CCC(=O)O)[C@H]1CC[C@H]2[C@@H]3CC[C@@H]4C[C@H](Nc5ccc([N+](=O)[O-])c6nonc56)CC[C@]4(C)[C@H]3C[C@H](O)[C@]12C |  | Dose-dependent effect | Non-toxic | Non-toxic | Non-toxic |
